Experimental data pooled from the literature.
Each line is one published result; the experiments were not run side by side.

SMILES	species	matrix	route	dose	setting	Cmax
CC(C)[C@]12O[C@H]1[C@@H]1O[C@]13[C@]1(O[C@H]1C[C@H]1C4=C(CC[C@@]13C)C(=O)OC4)[C@@H]2O	SCID mouse	plasma	intravenous	0.6 mg/kg		1290 ng/mL
CCOC(=O)c1c(NC(=O)CNC(C)C)sc2c1CCCCC2	male mouse	brain	intraperitoneal	100 mg/kg	single dose	15800 ng/g
C[C@@H](O)[C@@H]1NC(=O)CNC(=O)[C@H](Cc2c[nH]cn2)NC(=O)[C@H](Cc2c[nH]c3ccccc23)NC(=O)[C@H](CC(N)=O)NC(=O)CNC(=O)C[C@@H](C(=O)N[C@@H](Cc2c[nH]c3ccccc23)C(=O)N[C@@H](Cc2ccccc2)C(=O)N[C@@H](Cc2ccccc2)C(=O)N[C@@H](CC(N)=O)C(=O)N[C@@H](Cc2ccc(O)cc2)C(=O)N[C@@H](Cc2ccc(O)cc2)C(=O)N[C@@H](Cc2c[nH]c3ccccc23)C(=O)O)NC(=O)[C@@H]2CCCN2C(=O)[C@H](CO)NC1=O	mouse	plasma	intravenous	3 mg/kg		11400 ng/mL
N=C(N)NCCC[C@H](NC(=O)[C@H](Cc1ccccc1)NC(=O)[C@H](CCC(N)=O)NC(=O)OCc1ccccc1)C(=O)c1nccs1	female C57BL/6 mouse	plasma	intravenous	5 mg/kg		3460 ng/mL
O=C1CCC(N2Cc3c(ccc4c3OCC43CCN(Cc4ccccc4)CC3)C2=O)C(=O)N1 (centres unmarked)	male CD-1 mouse	plasma	intravenous	1 mg/kg		299 ng/mL
Cc1[nH]c(C)c(S(=O)(=O)Nc2ccc(S(F)(F)(F)(F)F)cc2)c1C(=O)N1CCC(F)(F)C1	mouse	plasma	intraperitoneal	40 mg/kg		31 µM
CC(C)=CCC[C@](C)(O[C@@H]1O[C@H](CO)[C@@H](O)[C@H](O)[C@H]1O)[C@H]1CC[C@]2(C)[C@@H]1[C@H](O)C[C@@H]1[C@@]3(C)CC[C@H](O)C(C)(C)[C@@H]3CC[C@]12C	mouse	plasma	oral	10 mg/kg		107 ng/mL
COc1cc(C(=O)c2nc(-c3cccc4[nH]ccc34)c[nH]2)cc(OC)c1OC	male CD-1 mouse	plasma	intraperitoneal	15 mg/kg		1870 ng/mL
